Measurements as given in ChEMBL document CHEMBL2331548, “Identification of N-acyl 4-(3-pyridonyl)phenylalanine derivatives and their orally active prodrug esters as dual acting α4β1 and α4β7 receptor antagonists” (Bioorg Med Chem Lett, 2013).
≈ marks a conversion by molar mass, not a printed value.

Key:
[1] = target: T1, Integrin alpha-4/beta-1 (Homo sapiens, UniProt P05556+P13612); assay: Inhibition of human VCAM1 binding to integrin alpha4beta1 receptor in human Ramos cells labeled with Calcein AM; format: cell-based
T1 sequence (P05556 whole entry, one chain of several): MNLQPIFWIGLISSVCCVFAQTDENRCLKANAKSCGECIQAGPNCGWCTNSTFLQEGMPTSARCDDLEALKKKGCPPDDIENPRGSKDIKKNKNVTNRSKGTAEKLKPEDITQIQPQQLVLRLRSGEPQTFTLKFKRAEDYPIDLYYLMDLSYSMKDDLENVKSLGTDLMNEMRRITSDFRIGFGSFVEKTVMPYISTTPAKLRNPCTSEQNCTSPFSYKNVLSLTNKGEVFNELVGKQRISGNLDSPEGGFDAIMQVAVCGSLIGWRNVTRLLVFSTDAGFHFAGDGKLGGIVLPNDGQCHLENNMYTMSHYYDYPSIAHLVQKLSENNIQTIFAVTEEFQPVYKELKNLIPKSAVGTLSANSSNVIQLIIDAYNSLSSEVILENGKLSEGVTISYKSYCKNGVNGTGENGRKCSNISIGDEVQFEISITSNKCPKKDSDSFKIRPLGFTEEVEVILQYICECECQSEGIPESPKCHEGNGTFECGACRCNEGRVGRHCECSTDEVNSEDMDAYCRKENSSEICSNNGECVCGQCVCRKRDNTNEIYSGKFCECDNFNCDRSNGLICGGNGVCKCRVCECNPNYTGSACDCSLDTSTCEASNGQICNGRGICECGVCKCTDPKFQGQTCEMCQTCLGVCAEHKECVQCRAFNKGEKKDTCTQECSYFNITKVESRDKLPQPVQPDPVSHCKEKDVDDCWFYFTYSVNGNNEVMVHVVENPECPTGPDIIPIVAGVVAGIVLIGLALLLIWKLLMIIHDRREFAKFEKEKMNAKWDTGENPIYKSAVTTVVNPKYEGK
Summary of the method: (§1)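 Serially diluted compound tested for blocking adhesion of Calcein AM-labelled cells to recombinant human counter-ligand: RAMOS cells on VCAM-1 (α4β1) and RPMI 8866 cells on MAdCAM-1 (α4β7). Cells activated beforehand in Mn2+-containing binding buffer for maximal activation. IC50 taken from fluorescence; RO0270608 run on every plate, and relative potency expressed as fold versus this control because cell activity drifted with passage.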

[2] = target: T1, Integrin alpha-4/beta-1; assay: Inhibition of human VCAM1 binding to integrin alpha4beta1 receptor in human Ramos cells labeled with Calcein AM relative to RO0270608; format: cell-based; summary of the method: as §1
[3] = target: T2, Integrin alpha-4/beta-7 (Homo sapiens, UniProt P13612+P26010); assay: Inhibition of human MAdCAM1 binding to integrin alpha4beta7 receptor in human RPMI 8866 cells labeled with Calcein AM; format: cell-based; summary of the method: as §1
T2 sequence (P13612 whole entry): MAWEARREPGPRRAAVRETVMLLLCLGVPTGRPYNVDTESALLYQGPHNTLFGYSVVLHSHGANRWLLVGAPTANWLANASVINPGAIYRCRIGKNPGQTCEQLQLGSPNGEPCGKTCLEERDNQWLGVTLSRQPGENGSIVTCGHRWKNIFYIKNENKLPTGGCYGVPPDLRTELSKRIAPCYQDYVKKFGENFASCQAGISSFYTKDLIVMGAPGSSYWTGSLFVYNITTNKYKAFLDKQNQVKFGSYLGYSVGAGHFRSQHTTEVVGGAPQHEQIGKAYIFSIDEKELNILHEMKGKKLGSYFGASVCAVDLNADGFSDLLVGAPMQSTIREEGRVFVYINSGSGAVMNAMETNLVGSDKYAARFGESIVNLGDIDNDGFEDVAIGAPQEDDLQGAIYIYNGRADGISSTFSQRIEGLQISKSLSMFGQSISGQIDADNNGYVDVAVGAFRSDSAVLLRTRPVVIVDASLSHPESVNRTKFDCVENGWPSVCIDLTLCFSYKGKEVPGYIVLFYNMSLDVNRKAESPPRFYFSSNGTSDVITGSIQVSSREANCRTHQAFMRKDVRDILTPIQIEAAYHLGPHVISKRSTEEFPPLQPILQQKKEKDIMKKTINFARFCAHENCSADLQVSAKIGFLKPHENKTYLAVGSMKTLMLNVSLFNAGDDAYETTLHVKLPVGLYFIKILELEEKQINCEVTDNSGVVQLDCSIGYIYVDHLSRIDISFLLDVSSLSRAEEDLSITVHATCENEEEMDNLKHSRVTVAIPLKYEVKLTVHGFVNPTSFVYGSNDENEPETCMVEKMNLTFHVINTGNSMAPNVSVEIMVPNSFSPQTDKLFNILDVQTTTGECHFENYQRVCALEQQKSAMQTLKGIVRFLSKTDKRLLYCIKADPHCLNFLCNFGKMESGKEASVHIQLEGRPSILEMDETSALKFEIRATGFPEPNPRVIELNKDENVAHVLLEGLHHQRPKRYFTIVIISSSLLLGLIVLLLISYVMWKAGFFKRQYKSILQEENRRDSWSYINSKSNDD
T2 sequence (P26010 whole entry): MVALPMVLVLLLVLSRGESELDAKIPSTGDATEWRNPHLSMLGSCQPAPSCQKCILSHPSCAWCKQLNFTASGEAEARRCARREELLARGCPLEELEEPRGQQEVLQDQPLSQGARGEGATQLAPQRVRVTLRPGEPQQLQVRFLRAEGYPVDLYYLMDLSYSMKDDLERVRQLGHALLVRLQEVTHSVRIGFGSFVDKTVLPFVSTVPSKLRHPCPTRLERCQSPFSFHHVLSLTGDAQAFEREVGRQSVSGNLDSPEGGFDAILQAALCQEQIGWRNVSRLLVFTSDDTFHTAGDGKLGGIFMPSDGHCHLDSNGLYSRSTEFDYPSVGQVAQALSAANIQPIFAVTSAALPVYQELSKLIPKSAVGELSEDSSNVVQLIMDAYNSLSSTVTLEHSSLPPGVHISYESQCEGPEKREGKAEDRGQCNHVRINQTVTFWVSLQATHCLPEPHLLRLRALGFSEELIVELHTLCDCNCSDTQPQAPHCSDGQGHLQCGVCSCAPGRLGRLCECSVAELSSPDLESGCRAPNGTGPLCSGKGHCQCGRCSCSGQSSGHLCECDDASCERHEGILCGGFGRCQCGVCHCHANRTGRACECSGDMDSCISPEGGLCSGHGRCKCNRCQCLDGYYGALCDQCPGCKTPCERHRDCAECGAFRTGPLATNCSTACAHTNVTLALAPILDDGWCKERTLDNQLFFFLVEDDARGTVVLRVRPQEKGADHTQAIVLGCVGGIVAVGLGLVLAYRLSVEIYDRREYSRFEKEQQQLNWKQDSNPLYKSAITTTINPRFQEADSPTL

[4] = target: Integrin alpha-4/beta-7 (Homo sapiens) (UniProt P13612+P26010); assay: Inhibition of human MAdCAM1 binding to integrin alpha4beta7 receptor in human RPMI 8866 cells labeled with Calcein AM relative to RO0270608; format: cell-based; summary of the method: as §1
[5] = Apparent permeability across human Caco2 cells; format: ADME, cell-based; conditions: Caco-2
[6] = Solubility in simulated intestinal fluid at pH 7.5; format: physicochemical
[7] = Solubility in simulated gastric fluid at pH 2.0; format: physicochemical
[8] = Stability in simulated intestinal fluid at pH 7.5 assessed as half life; format: physicochemical; conditions: for Stability: simulated gi fluid
[9] = Oral bioavailability in rat; format: ADME, organism-based; conditions: in vivo
[10] = Stability in plasma (unknown origin) assessed as unchanged prodrug level; format: ADME, cell-free
[11] = target: hERG (KCNH2) (Homo sapiens, UniProt Q12809); assay: Inhibition of human ERG
hERG (KCNH2), sequence (Q12809 whole entry): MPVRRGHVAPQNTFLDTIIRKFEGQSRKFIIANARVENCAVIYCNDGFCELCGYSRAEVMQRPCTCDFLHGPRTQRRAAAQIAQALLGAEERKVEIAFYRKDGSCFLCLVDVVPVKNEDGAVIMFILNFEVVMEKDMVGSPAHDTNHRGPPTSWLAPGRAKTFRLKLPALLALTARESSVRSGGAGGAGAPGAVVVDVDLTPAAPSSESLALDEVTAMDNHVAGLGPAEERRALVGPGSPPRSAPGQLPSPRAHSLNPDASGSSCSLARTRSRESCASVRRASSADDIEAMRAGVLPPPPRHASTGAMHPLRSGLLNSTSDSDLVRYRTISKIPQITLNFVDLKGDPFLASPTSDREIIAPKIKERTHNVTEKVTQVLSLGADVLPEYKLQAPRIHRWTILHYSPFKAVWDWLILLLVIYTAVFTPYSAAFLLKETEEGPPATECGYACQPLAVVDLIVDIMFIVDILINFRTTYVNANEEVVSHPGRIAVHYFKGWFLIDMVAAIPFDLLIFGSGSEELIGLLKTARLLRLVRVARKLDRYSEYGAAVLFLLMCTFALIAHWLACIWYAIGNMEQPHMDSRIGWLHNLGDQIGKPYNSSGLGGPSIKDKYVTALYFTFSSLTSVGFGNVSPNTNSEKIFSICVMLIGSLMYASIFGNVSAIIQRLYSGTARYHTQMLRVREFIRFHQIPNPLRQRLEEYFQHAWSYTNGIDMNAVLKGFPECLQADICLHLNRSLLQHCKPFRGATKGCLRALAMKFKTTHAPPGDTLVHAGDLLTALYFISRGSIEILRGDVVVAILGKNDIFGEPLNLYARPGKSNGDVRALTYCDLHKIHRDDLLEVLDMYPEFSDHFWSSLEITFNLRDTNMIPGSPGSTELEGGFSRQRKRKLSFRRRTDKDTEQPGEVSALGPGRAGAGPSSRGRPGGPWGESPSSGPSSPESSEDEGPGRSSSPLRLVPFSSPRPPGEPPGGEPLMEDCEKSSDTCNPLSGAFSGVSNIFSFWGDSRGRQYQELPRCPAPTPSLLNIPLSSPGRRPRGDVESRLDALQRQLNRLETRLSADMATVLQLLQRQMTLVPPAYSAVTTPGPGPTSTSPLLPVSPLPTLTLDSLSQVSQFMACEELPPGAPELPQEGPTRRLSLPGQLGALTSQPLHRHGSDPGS

[12] = simulated gastric fluid, read-out: solubility
[13] = simulated gi fluid, BLD = below limit of detection

| SMILES | IC50 [1] | Ratio IC50 [2] | IC50 [3] | Ratio IC50 [4] | Papp [5] | other results |
| --- | --- | --- | --- | --- | --- | --- |
| Cc1cc(C(F)(F)F)c(-c2ccc(C[C@H](NC(=O)c3c(Cl)cccc3Cl)C(=O)O)cc2)c(=O)n1Cc1ccccc1 | 560 nM | 0.12 | 600 nM | 0.96 |  |  |
| COCCC1(C(=O)N[C@@H](Cc2ccc(-c3c(C(F)(F)F)cc(C)n(C)c3=O)cc2)C(=O)O)CCCC1 | 140 nM | 0.75 | 671 nM | 0.54 |  |  |
| Cc1cc(C(F)(F)F)c(-c2ccc(C[C@H](NC(=O)c3c(Cl)cccc3Cl)C(=O)O)cc2)c(=O)[nH]1 | 820 nM | 0.08 | 810 nM | 0.65 |  |  |
| Cc1cccc(C(C)C)c1C(=O)N[C@@H](Cc1ccc(-c2c(C(F)(F)F)cc(C)n(C)c2=O)cc1)C(=O)O | 366 nM | 0.36 | 1290 nM | 0.23 |  |  |
| Cc1cccc(Cl)c1C(=O)N[C@@H](Cc1ccc(-c2c(C(F)(F)F)cc(C)n(C)c2=O)cc1)C(=O)O | 48 nM | 0.47 | 154 nM | 3.5 |  |  |
| Cc1cc(C(F)(F)F)c(-c2ccc(C[C@H](NC(=O)c3c(Cl)cccc3Cl)C(=O)OCC(O)CO)cc2)c(=O)n1C (some centres undefined) |  |  |  |  | 1.8 ×10⁻⁶ cm/s | solubility [6]: 140 µg/mL (≈ 233 µM); solubility [7, 12]: 190 µg/mL (≈ 316 µM); Stability [8]: Stable; bioavailability [9]: 6%; Stability [10]: Stable |
| Cc1cccc(Cl)c1C(=O)N[C@@H](Cc1ccc(NC(=O)c2c(Cl)cccc2Cl)cc1)C(=O)O | 10 nM |  | 43 nM |  |  |  |
| COCCOC(=O)[C@H](Cc1ccc(-c2c(C(F)(F)F)cc(C)n(C)c2=O)cc1)NC(=O)c1c(Cl)cccc1Cl |  |  |  |  | 49.9 ×10⁻⁶ cm/s | solubility [7, 13]: BLD; Stability [8]: Stable |
| Cc1cccc(Cl)c1C(=O)N[C@@H](Cc1ccc(-c2c(C)cc(C(F)(F)F)n(C)c2=O)cc1)C(=O)O | 267 nM | 0.06 | 160 nM | 2.6 |  |  |
| CC(=O)OC(C)OC(=O)[C@H](Cc1ccc(-c2c(C(F)(F)F)cc(C)n(C)c2=O)cc1)NC(=O)c1c(Cl)cccc1Cl (some centres undefined) |  |  |  |  | 27.5 ×10⁻⁶ cm/s | solubility [6]: 4 µg/mL (≈ 6.52 µM); Stability [8]: Stable; bioavailability [9]: 17% |
| Cc1cc(C(F)(F)F)c(-c2ccc(C[C@H](NC(=O)c3c(Cl)cccc3Cl)C(=O)OCC(=O)N(C)C)cc2)c(=O)n1C |  |  |  |  | 6.3 ×10⁻⁶ cm/s | solubility [6]: 0.7 µg/mL (≈ 1.14 µM); solubility [7, 12]: 0.8 µg/mL (≈ 1.31 µM); Stability [8]: Stable |
| Cc1cc(C(F)(F)F)n(C)c(=O)c1-c1ccc(C[C@H](NC(=O)c2c(Cl)cccc2Cl)C(=O)O)cc1 | 269 nM | 0.11 | 126 nM | 2.2 |  |  |
| CCN(CC)CCOC(=O)[C@H](Cc1ccc(-c2c(C(F)(F)F)cc(C)n(C)c2=O)cc1)NC(=O)c1c(Cl)cccc1Cl |  |  |  |  | 9.6 ×10⁻⁶ cm/s | solubility [7, 12]: > 5000 µg/mL; IC20 [11]: 11700 nM; half-life ([8]; simulated intestinal fluid): 30 min; bioavailability [9]: 12% |
| Cc1ccn(C)c(=O)c1-c1ccc(C[C@H](NC(=O)c2c(Cl)cccc2Cl)C(=O)O)cc1 | 90 nM | 0.37 | 179 nM | 1.6 |  |  |
| Cc1cc(C(F)(F)F)c(-c2ccc(C[C@H](NC(=O)c3c(Cl)cccc3Cl)C(=O)OCC(C)C)cc2)c(=O)n1C |  |  |  |  | 32.5 ×10⁻⁶ cm/s | solubility [7, 13]: BLD; Stability [8]: Stable |
| CCCOC(=O)[C@H](Cc1ccc(-c2c(C(F)(F)F)cc(C)n(C)c2=O)cc1)NC(=O)c1c(Cl)cccc1Cl |  |  |  |  | 52.6 ×10⁻⁶ cm/s | solubility [7, 13]: BLD; Stability [8]: Stable |
| CCc1cccc(C)c1C(=O)N[C@@H](Cc1ccc(-c2c(C(F)(F)F)cc(C)n(C)c2=O)cc1)C(=O)O | 225 nM | 0.41 | 767 nM | 0.7 |  |  |
| CCn1c(C)cc(C(F)(F)F)c(-c2ccc(C[C@H](NC(=O)c3c(Cl)cccc3Cl)C(=O)O)cc2)c1=O | 112 nM | 0.4 | 61 nM | 1.9 |  |  |
| Cc1cccc(Cl)c1C(=O)N[C@@H](Cc1ccc(-c2cccn(C)c2=O)cc1)C(=O)O | 582 nM | 0.03 | 687 nM | 0.46 |  |  |
| Cc1cc(C(F)(F)F)c(-c2ccc(C[C@H](NC(=O)c3c(Cl)cccc3Cl)C(=O)OCC3CCOC3)cc2)c(=O)n1C (some centres undefined) |  |  |  |  | 76.4 ×10⁻⁶ cm/s | solubility [6]: 0.03 µg/mL (≈ 0.0491 µM); solubility [7, 12]: 0.03 µg/mL (≈ 0.0491 µM); Stability [8]: Stable |
| Cc1cccc(Cl)c1C(=O)N[C@@H](Cc1ccc(-c2c(C)ccn(C)c2=O)cc1)C(=O)O | 226 nM | 0.23 | 363 nM | 0.68 |  |  |
| Cc1cc(C(F)(F)F)c(-c2ccc(C[C@H](NC(=O)c3c(Cl)cccc3Cl)C(=O)O)cc2)c(=O)n1CC1CC1 | 463 nM | 0.03 | 1230 nM | 0.34 |  |  |
| COc1ccc(Br)c(C(=O)N[C@@H](Cc2ccc(-c3cccn(C)c3=O)cc2)C(=O)O)c1 | 419 nM |  |  |  |  |  |
| COCCCOC(=O)[C@H](Cc1ccc(-c2c(C(F)(F)F)cc(C)n(C)c2=O)cc1)NC(=O)c1c(Cl)cccc1Cl |  |  |  |  | 22.8 ×10⁻⁶ cm/s | bioavailability [9]: 2% |
